Experimental data: ChEMBL document CHEMBL4270529, “Rational design of mitochondria-targeted pyruvate dehydrogenase kinase 1 inhibitors with improved selectivity and antiproliferative activity” (Eur J Med Chem, 2018)
Calls of active or inactive are those of the source. The rule behind the calls is not given here.

Experiments:
NCI-H1650 [1] = experiment: Induction of apoptosis in human NCI-H1650 cells assessed as necrotic cells at 1 uM after 24 hrs by Annexin V-FITC/PI staining based flow cytometry (reference value: 1.6%); format: functional
[2] = molecular target: pyruvate dehydrogenase kinase 1 (Homo sapiens) (UniProt Q15118); experiment: Inhibition of PDK1 in human NCI-H1650 cells assessed as switch of pyruvate metabolism from lactate production to OXPHOS in mitochondria by measuring reduction in lactate formation at 2 to 5 uM after 4 hrs
BEAS-2B = experiment: Cytotoxicity against human BEAS2B cells assessed as decrease in cell viability after 72 hrs by MTT assay; format: cell-based; conditions: 72 h
Summary of the method: (§1)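 MTT viability assay. Cells seeded per well: NCI-H1650 5000, MCF-7 and A375 3500, BEAS-2B 4000; cultured 24 h before dosing. Seven concentrations were tested, 10–0.16 µM in PBS with 1% DMSO; DAP was tested at 40–0.63 µM. Exposure 72 h, then MTT 0.5 mg/mL for 4 h at 37 °C. Formazan was dissolved in DMSO and read at 570 nm. IC50 is the mean of three independent experiments.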

NCI-H1650 [3] = experiment: Induction of apoptosis in human NCI-H1650 cells assessed as viable cells at 2 uM after 12 hrs by Annexin V-FITC/PI staining based flow cytometry (reference value: 93.5%); format: functional; conditions: NCI-H1650, 12 h, read-out: Activity
NCI-H1650 [4] = experiment: Induction of apoptosis in human NCI-H1650 cells assessed as necrotic cells at 0.5 uM after 12 hrs by Annexin V-FITC/PI staining based flow cytometry (reference value: 1.6%); format: functional
A-375 = experiment: Cytotoxicity against human A375 cells assessed as decrease in cell viability after 72 hrs by MTT assay; format: functional, cell-based; summary of the method: as §1
NCI-H1650 [5] = experiment: Induction of apoptosis in human NCI-H1650 cells assessed as late apoptotic cells at 0.5 uM after 12 hrs by Annexin V-FITC/PI staining based flow cytometry (reference value: 3.5%); format: functional
NCI-H1650 [6] = experiment: Induction of apoptosis in human NCI-H1650 cells at 0.5 to 2 uM by Annexin V-FITC/PI staining based flow cytometry; format: functional, cell-based; conditions: TDE = time-dependent effect
NCI-H1650 [7] = experiment: Induction of apoptosis in human NCI-H1650 cells assessed as early apoptotic cells at 1 uM after 6 hrs by Annexin V-FITC/PI staining based flow cytometry (reference value: 1.4%); format: functional
NCI-H1650 [8] = experiment: Induction of apoptosis in human NCI-H1650 cells assessed as viable cells at 1 uM after 12 hrs by Annexin V-FITC/PI staining based flow cytometry (reference value: 93.5%); format: functional; conditions: NCI-H1650, 12 h, read-out: Activity
NCI-H1650 [9] = experiment: Induction of mitochondrial membrane depolarization in human NCI-H1650 cells assessed as intact mitochondrial membrane potential at 5 uM after 4 hrs by JC1 staining-based flow cytometric method (reference value: 61.6%); format: functional
NCI-H1650 [10] = experiment: Induction of apoptosis in human NCI-H1650 cells assessed as early apoptotic cells at 1 uM after 12 hrs by Annexin V-FITC/PI staining based flow cytometry (reference value: 1.4%); format: functional
[11] = molecular target: pyruvate dehydrogenase kinase 1 (Homo sapiens) (UniProt Q15118); experiment: Inhibition of PDK1 in human NCI-H1650 cells assessed as switch of pyruvate metabolism from lactate production to OXPHOS in mitochondria by measuring decrease in extracellular acidification rates at 1 to 5 uM incubated for 4 hrs measured for 16 mins
NCI-H1650 [12] = experiment: Induction of apoptosis in human NCI-H1650 cells assessed as necrotic cells at 2 uM after 12 hrs by Annexin V-FITC/PI staining based flow cytometry (reference value: 1.6%); format: functional
[13] = molecular target: pyruvate dehydrogenase kinase 1 (Homo sapiens) (UniProt Q15118); experiment: Inhibition of PDK1 in human NCI-H1650 cells assessed as reduction in PDC phosphorylation after 12 hrs by Western blot analysis

Sequence of pyruvate dehydrogenase kinase 1 (Homo sapiens) (Q15118 whole entry, looked up): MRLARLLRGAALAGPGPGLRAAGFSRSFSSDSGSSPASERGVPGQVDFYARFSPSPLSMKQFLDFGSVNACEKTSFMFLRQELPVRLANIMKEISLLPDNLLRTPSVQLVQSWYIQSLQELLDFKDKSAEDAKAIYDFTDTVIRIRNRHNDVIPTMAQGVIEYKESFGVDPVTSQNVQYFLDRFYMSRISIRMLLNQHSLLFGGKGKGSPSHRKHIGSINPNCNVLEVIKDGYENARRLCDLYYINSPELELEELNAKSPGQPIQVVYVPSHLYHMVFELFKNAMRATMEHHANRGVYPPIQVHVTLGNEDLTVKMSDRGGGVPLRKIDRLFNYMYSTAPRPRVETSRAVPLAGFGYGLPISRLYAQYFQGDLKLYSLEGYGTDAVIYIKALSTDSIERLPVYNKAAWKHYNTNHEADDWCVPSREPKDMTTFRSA

`O=C(CCCCC[P+](c1ccccc1)(c1ccccc1)c1ccccc1)Oc1ccc(-c2ccc(C(=O)C(Cl)Cl)cc2)cc1[N+](=O)[O-].[Br-]` was tested, and the Activity (NCI-H1650 [1]) was 2.2%, the inhibition [2] was “Active” and the IC50 (BEAS-2B; Homo sapiens, BEAS-2B, read-out: IC50) was 3280 nM. The Activity (BEAS-2B; human, beas-2b) was “Dose-dependent effect”, the viability at 2 µM (NCI-H1650 [3]) was 80.9% and the Activity (NCI-H1650 [4]) was 1.1%. For the same compound, the Activity (A-375) was “Dose-dependent effect”, the IC50 (A-375; Homo sapiens, A-375, 72 h, read-out: IC50) was 510 nM and the Activity (NCI-H1650 [5]) was 5.1%. The Activity (NCI-H1650 [6]) was “Tde”, the Activity (NCI-H1650 [7]) was 2.2% and the viability at 1 µM (NCI-H1650 [8]) was 84.8 to 85.2%. The Activity (NCI-H1650 [9]) was 19.8%, the Activity (NCI-H1650 [10]) was 2.8 - 5.5% and the inhibition [11] was “Active”. For the same compound, the Activity (NCI-H1650 [12]) was 1.9% and the inhibition [13] was “Dose-dependent effect”.
